The values below come from ChEMBL document CHEMBL1125462, “Substituent variation in azabicyclic triazole- and tetrazole-based muscarinic receptor ligands” (J Med Chem, 1992).

Test [1] deals with Muscarinic acetylcholine receptor. The test is described as follows: In vitro displacement of [3H]quinuclidinyl benzilate (QNB) from rat cerebral cortex muscarinic receptor. The format is tissue-based. Background: Loss of bound radioactivity is the signal in a displacement assay; it reports binding, not function.
For test [2] the target is unchanged. The test is described as follows: In vitro ability to displace [3H]oxotremorine-M (OXO-M) from rat cerebral cortex muscarinic receptor. The format is tissue-based.
For test [3] the target is unchanged. The test is described as follows: In vitro ability to displace [3H]oxotremorine-M (OXO-M) from rat cerebral cortex muscarinic acetylcholine receptor. It is filed as tissue-based. Put shortly: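 Hooded Lister rat cerebral cortex homogenised in ice-cold 50 mM Tris pH 7.7 (at 25 °C), washed by repeated 25000g spins, stored at -20 °C. Incubation buffer with 2 mM MgCl2; 37 °C, 30 min; filtered on GF/B filters presoaked in 0.05% polyethylenamine; scintillation counting. Seven concentrations; geometric mean of at least two separate experiments; IC50 (nM).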

Test [4] has the same target. The test is described as follows: In vitro ability to displace [3H]quinuclidinyl benzilate (QNB) from rat cerebral cortex muscarinic acetylcholine receptor. It is filed as tissue-based. The procedure, abridged:
(§1)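 Washed Hooded Lister rat cerebral cortex membranes (50 mM Tris pH 7.7), diluted from stored stock, incubated with test compound and 0.27 nM [3H]QNB at 37 °C for 30 min. GF/B filtration, ice-cold buffer washes, scintillation counting. Nonspecific binding typically 25% of total. Seven concentrations; geometric mean of separate experiments; IC50 (nM).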

In test [5] the target is Muscarinic acetylcholine receptor (Rattus norvegicus) (UniProt P08482+P08483+P08485+P08911+P10980). The test is described as follows: Ratio of Compound (IC50(nM) of QNB/ IC50(nM) of OXO-M). It is filed as protein assay.
The target in test [6] is Muscarinic acetylcholine receptor. The test is described as follows: In vitro ability to displace [3H]oxotremorine-M (OXO-M) from rat cerebral cortex Muscarinic acetylcholine receptor. It is filed as tissue-based.
For test [7] the target is unchanged. The test is described as follows: In vitro ability to displace [3H]quinuclidinyl benzilate (QNB) from rat cerebral cortex Muscarinic acetylcholine receptor. It is filed as tissue-based.
For test [8] the target is unchanged. The test is described as follows: In vitro ability to displace [3H]quinuclidinyl benzilate (QNB) from rat cerebral cortexMuscarinic acetylcholine receptor. The format is tissue-based, Cerebral cortex. The procedure, abridged: as §1

Take `c1ncn(C23CCN(CC2)C3)n1`: the IC50 is reported as 39900 nM in test [1] and 79 nM in test [2].
As for `Ic1nnn(C2CN3CCC2CC3)n1` (stereo unspecified), the IC50 was found to be 43 nM in test [3] and 216 nM in test [4]. Besides, in test [5], the Ratio worked out at 5.
Regarding `Nc1ncn([C@H]2CN3CC[C@H]2C3)n1`, the IC50 turned out to be 3600 nM in test [1] and 18 nM in test [2].
As for `Brc1nnn(C23CCCN(CC2)C3)n1` (stereo unspecified), the IC50 in test [6] turned out to be 5.5 nM; in test [7], 279 nM.
With `Nc1nnn(C2CN3CCC2CC3)n1` (stereo unspecified), the IC50 is reported as 4400 nM in test [1] and 38 nM in test [2].
In the same order, the values of `OC(c1ccccc1)(c1ccccc1)c1nnn(C2CN3CCC2CC3)n1` (stereo unspecified) are 2.8 nM and 3.6 nM.
In the same order, the values of `Cn1ncc(C23CCN(CC2)C3)n1` are 14400 nM and 35 nM.
The matching figures for `Cn1ncc([C@H]2CN3CC[C@H]2C3)n1`: 2800 nM and 5.4 nM.
Take `Cn1nnc([C@@H]2CN3CC[C@H]2C3)n1`: the figures for the IC50 in test [1] and in test [2] were 30600 nM and 325 nM, respectively.
As for `Cn1nnc(C23CCCN(CC2)C3)n1` (stereo unspecified), the IC50 worked out at 5700 nM in test [1] and 100 nM in test [2].
Take `c1ncn(C23CCCN(CC2)C3)n1` (stereo unspecified): the values for the IC50 in test [1] and in test [2] were 3600 nM and 12 nM, respectively.
As for `Brc1ncn([C@H]2CN3CC[C@H]2C3)n1`, the results for the IC50 in test [6] and in test [7] were 31 nM and 3040 nM, respectively.
In the case of `Clc1nnn([C@H]2CN3CC[C@H]2C3)n1`, the IC50 stood at 7.6 nM in test [3] and 630 nM in test [4]. The Ratio in test [5] stood at 83.
On to `O=[N+]([O-])c1ncn([C@H]2CN3CC[C@H]2C3)n1`, for which the 50% inhibitory concentration (IC50) in test [1] is on record as 35600 nM; in test [2], 4100 nM.
With `O=C1CCCN1CC#CCN1CCCC1`, the Ratio in test [5] turned out to be 190.
As to `Brc1nnn(C2CN3CCC2CC3)n1` (stereo unspecified), the IC50 is 20 nM in test [3] and 488 nM in test [4]. Besides, the Ratio in test [5] was found to be 25.
With `Clc1ncn([C@H]2CN3CC[C@H]2C3)n1`, the IC50 was 1290 nM in test [8] and 14 nM in test [6].
On to `Cn1ncc(C23CCCN(CC2)C3)n1` (stereo unspecified), for which the IC50 in test [1] is recorded as 3100 nM; in test [2], 14 nM.
The matching figures for `Cn1nnc([C@H]2CN3CC[C@H]2C3)n1`: 2900 nM and 11 nM.
Turning to `Nc1ncn(C23CCCN(CC2)C3)n1` (stereo unspecified), the figures for the IC50 in test [1] and in test [2] were 3900 nM and 13 nM, respectively.
In the same order, the values of `Cc1ncn([C@H]2CN3CC[C@H]2C3)n1` are 4300 nM and 17 nM.
Consider `Clc1nnn(C23CCCN(CC2)C3)n1` (stereo unspecified), for which the IC50 in test [3] turned out to be 3.5 nM; in test [4], 332 nM. Also, the Ratio in test [5] stood at 95.
Take `Cc1nnn(C23CCCN(CC2)C3)n1` (stereo unspecified): the IC50 is listed as 1925 nM in test [1] and 14 nM in test [2].
The matching figures for `c1ncn([C@H]2CN3CC[C@H]2C3)n1`: 38200 nM and 79 nM.
As for `Cc1ncn(C23CCN(CC2)C3)n1`, the IC50 in test [1] amounted to 14900 nM; in test [2], 86 nM.
`Cc1ncn(C23CCCN(CC2)C3)n1` (stereo unspecified): the IC50 in test [1] is on record as 2100 nM; in test [2], 12 nM.
In the same order, the values of `c1nnn([C@H]2CN3CC[C@H]2C3)n1` are 14300 nM and 30 nM.
Regarding `Ic1nnn([C@H]2CN3CC[C@H]2C3)n1`, the IC50 was found to be 48 nM in test [3] and 372 nM in test [4]. Also, the Ratio in test [5] amounted to 8.
Compound `Cc1nnn(C2CN3CCC2CC3)n1` (stereo unspecified) had an IC50 in test [2] of 31 nM.
Take `Brc1nnn([C@H]2CN3CC[C@H]2C3)n1`: the IC50 in test [3] worked out at 7.4 nM; in test [4], 822 nM. Moreover, in test [5], the Ratio was 111.
Consider `Cn1ncc([C@@H]2CN3CC[C@H]2C3)n1`, for which the IC50 was found to be 13500 nM in test [1] and 16 nM in test [2].
The matching figures for `Nc1nnn([C@H]2CN3CC[C@H]2C3)n1`: 4360 nM and 2.6 nM.
In the same order, the values of `Cc1nnn([C@H]2CN3CC[C@H]2C3)n1` are 1900 nM and 4.2 nM.
Consider `Clc1nnn(C2CN3CCC2CC3)n1` (stereo unspecified), for which the IC50 in test [3] is on record as 27 nM; in test [4], 578 nM. In addition, the Ratio in test [5] was determined as 21.
As for `Cn1nnc(C23CCN(CC2)C3)n1`, the values for the 50% inhibitory concentration (IC50) in test [1] and in test [2] were 46700 nM and 250 nM, respectively.
On to `N#Cc1nnn(C2CN3CCC2CC3)n1` (stereo unspecified), for which the IC50 in test [1] worked out at 5200 nM; in test [2], 1400 nM.
In the same order, the values of `Nc1nnn(C23CCCN(CC2)C3)n1` (stereo unspecified) are 2670 nM and 5.9 nM.
With `c1nnn(C23CCCN(CC2)C3)n1` (stereo unspecified), the IC50 in test [1] was found to be 7200 nM; in test [2], 19 nM.

A word on the IC50: it is the midpoint of a concentration-inhibition curve. A low value points to greater potency in that assay.
